Reference: ChEMBL document CHEMBL2380254, “Optimization of tocotrienols as antiproliferative and antimigratory leads” (Eur J Med Chem, 2013)

Tests used:
[1] = Growth inhibition of human EKVX cells assessed as cell growth at 10 uM after 48 hrs by sulforhodamine B assay; type: functional; details: read-out: Activity
Method in brief: (§1)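 NCI-60 single-dose screen at 10 µM: cells in RPMI 1640 with 5% FBS, preincubated 24 h, then exposed 48 h at 37 °C. TCA fixation (16% final for suspension cells), SRB staining, absorbance 515 nm. Percent growth relative to time-zero and untreated control plates; negative values indicate cell kill.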

Malme-3M = test: Growth inhibition of human MALME-3M cells after 48 hrs by sulforhodamine B assay; type: functional
Method in brief: (§2)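 NCI-60 panel cells grown in RPMI 1640 with 5% FBS and 2 mM L-glutamine, seeded at 5000–40,000 cells/well and preincubated 24 h. Five 10-fold dilutions (0.001–100 µM) from DMSO stocks were added for 48 h at 37 °C. Adherent cells were fixed with cold TCA (10% final) for 60 min at 4 °C, stained with 0.4% SRB, and read at 515 nm. GI50 was set where 100×(T−T0)/(C−T0)=50.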

OVCAR-4 = test: Growth inhibition of human OVCAR4 cells assessed as cell growth at 10 uM after 48 hrs by sulforhodamine B assay; type: functional; details: OVCAR-4, 48 h, read-out: Activity
Method in brief: (§3)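 Single-dose NCI-60 screen: adherent cells in RPMI 1640 with 5% FBS were exposed to 10 µM for 48 h at 37 °C after a 24 h preincubation. They were fixed in situ with cold TCA (10% final), stained with 0.4% SRB in 1% acetic acid, solubilized in 10 mM Tris base, and read at 515 nm. Percent growth was taken relative to time-zero and control plates.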

UACC-257 [2] = test: Growth inhibition of human UACC257 cells assessed as cell growth at 10 uM after 48 hrs by sulforhodamine B assay; type: functional; details: UACC-257, 48 h, read-out: Activity
Method in brief: (§4)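 Single-dose NCI-60 test at 10 µM. Cells were grown in RPMI 1640 with 5% FBS and 2 mM L-glutamine, preincubated 24 h, with T0 plates TCA-fixed. Exposure was 48 h at 37 °C, 5% CO2. Cells were fixed with cold TCA (final 10%, 4 °C, 60 min), stained with SRB and read at 515 nm. Percent growth was taken relative to T0 and untreated control; negative values denote cell kill.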

SK-MEL-2 = test: Growth inhibition of human SK-MEL-2 cells assessed as cell growth at 10 uM after 48 hrs by sulforhodamine B assay; type: functional; details: SK-MEL-2, 48 h, read-out: Activity; method in brief: as §3
A549 = test: Growth inhibition of human A549/ATCC cells after 48 hrs by sulforhodamine B assay; type: functional; details: A549, 48 h
Method in brief: (§5)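 NCI-60 screen: cells in RPMI 1640 with 5% FBS and 2 mM glutamine, 5000–40,000 cells/well, preincubated 24 h. Five concentrations (10-fold dilutions; 100 to 0.001 µM) applied for 48 h at 37 °C. TCA fixation, SRB stain, absorbance at 515 nm. Time-zero plates included; GI50 where 100×(T−T0)/(C−T0)=50.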

A498 = test: Growth inhibition of human A498 cells assessed as cell growth at 10 uM after 48 hrs by sulforhodamine B assay; type: functional; details: A498, 48 h, read-out: Activity; method in brief: as §1
SK-OV-3 [3] = test: Growth inhibition of human SKOV3 cells assessed as cell growth at 10 uM after 48 hrs by sulforhodamine B assay; type: functional; details: SK-OV-3, 48 h, read-out: Activity; method in brief: as §4
SK-OV-3 [4] = test: Growth inhibition of human SKOV3 cells after 48 hrs by sulforhodamine B assay; type: functional; details: SK-OV-3, 48 h
Method in brief: (§6)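 NCI-60 five-dose screen. Cells were grown in RPMI 1640 with 5% FBS and 2 mM L-glutamine, plated at 5000–40,000 cells/well and incubated 24 h before dosing, with T0 plates TCA-fixed. DMSO stocks were diluted to doses of […] and exposed 48 h at 37 °C, 5% CO2. Cells were fixed with cold TCA (final 10%, 60 min, 4 °C), stained with 0.4% SRB in 1% acetic acid for 10 min, solubilized in 10 mM trizma base and read at 515 nm. GI50 is where 100×(T−T0)/(C−T0)=50.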

PC-3 = test: Growth inhibition of human PC3 cells assessed as cell growth at 10 uM after 48 hrs by sulforhodamine B assay; type: functional; details: PC-3, 48 h, read-out: Activity; method in brief: as §3
MDA-MB-435 = test: Growth inhibition of human MDA-MB-435 cells after 48 hrs by sulforhodamine B assay; type: functional; details: MDA-MB-435, 48 h; method in brief: as §2
UO-31 = test: Growth inhibition of human UO31 cells assessed as cell growth at 10 uM after 48 hrs by sulforhodamine B assay; type: functional; details: UO-31, 48 h, read-out: Activity; method in brief: as §4
HL-60(TB) = test: Growth inhibition of human HL-60(TB) cells after 48 hrs by sulforhodamine B assay; type: functional; details: HL-60, 48 h
Method in brief: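 HL-60(TB) cells (suspension) grown in RPMI 1640 with 5% FBS and 2 mM L-glutamine. They were plated and preincubated for 24 h, with T0 plates fixed at that point. Drug was given at five 10-fold dilutions for 48 h at 37 °C. Settled cells were fixed with TCA (16% final), stained with 0.4% SRB in 1% acetic acid and read at 515 nm. GI50 was taken where 100×(T−T0)/(C−T0)=50.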

UACC-257 [5] = test: Growth inhibition of human UACC257 cells after 48 hrs by sulforhodamine B assay; type: functional; details: UACC-257, 48 h; method in brief: as §6
RPMI-8226 = test: Growth inhibition of human RPMI8226 cells assessed as cell growth at 10 uM after 48 hrs by sulforhodamine B assay; type: functional; details: RPMI-8226, 48 h, read-out: Activity
Method in brief: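 Single 10 µM dose applied to suspension cells in RPMI 1640 with 5% FBS and 2 mM L-glutamine for 48 h at 37 °C. Settled cells were fixed with 80% TCA (16% final), stained with SRB, and read at 515 nm. Percent growth was calculated against time-zero and untreated control optical densities.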

MDA-MB-231 = test: Antiproliferative activity against human MDA-MB-231 cells by MTT assay; type: functional, cell-based
Method in brief: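 Cells plated at 8 × 10^3/well (MDA-MB-231) or 10^4/well (MCF7) in 96-well plates. Compounds fed in media with 5% FBS (MDA-MB-231) or 1% FBS (MCF7). MTT read-out of viable cells.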

ACHN = test: Growth inhibition of human ACHN cells after 48 hrs by sulforhodamine B assay; type: functional; method in brief: as §5
M14 = test: Growth inhibition of human M14 cells assessed as cell growth at 10 uM after 48 hrs by sulforhodamine B assay; type: functional; details: M14, 48 h, read-out: Activity; method in brief: as §1
NCI-H522 = test: Growth inhibition of human NCI-H522 cells assessed as cell growth at 10 uM after 48 hrs by sulforhodamine B assay; type: functional; details: NCI-H522, 48 h, read-out: Activity; method in brief: as §3
KM12 = test: Growth inhibition of human KM12 cells assessed as cell growth at 10 uM after 48 hrs by sulforhodamine B assay; type: functional; details: KM12, 48 h, read-out: Activity; method in brief: as §1
HCT-15 = test: Growth inhibition of human HCT15 cells after 48 hrs by sulforhodamine B assay; type: functional; details: HCT-15, 48 h; method in brief: as §5

Row | Structure (SMILES) | growth at 10 µM [1] [%] | GI50 (Malme-3M) [µM] | growth at 10 µM (OVCAR-4) [%] | growth at 10 µM (UACC-257 [2]) [%] | growth at 10 µM (SK-MEL-2) [%] | GI50 (A549) [µM] | growth at 10 µM (A498) [%] | growth at 10 µM (SK-OV-3 [3]) [%] | GI50 (SK-OV-3 [4]) [µM] | growth at 10 µM (PC-3) [%] | GI50 (MDA-MB-435) [µM] | growth at 10 µM (UO-31) [%] | GI50 (HL-60(TB)) [µM] | GI50 (UACC-257 [5]) [µM] | growth at 10 µM (RPMI-8226) [%] | GI50 (ACHN) [µM] | growth at 10 µM (M14) [%] | growth at 10 µM (NCI-H522) [%] | growth at 10 µM (KM12) [%] | GI50 (HCT-15) [µM] | also measured
1 | CC(C)=CCC/C(C)=C/CC/C(C)=C/CC[C@]1(C)CCc2c3c(cc(C)c2O1)OCN(CCCCCO)C3 | 90.5 | 6.9 | 43.3 | 83.8 | 117 | 6.19 | 89.7 | 96.9 | 6.85 | 63.7 | 5.8 | 50.4 | 6.26 | 6.97 | -16.3 | 5.74 | 57.9 | 4.69 | 13 | 6.24 | IC50 (MDA-MB-231): 9 µM
2 | CC(C)=CCC/C(C)=C/CC/C(C)=C/CC[C@]1(C)CCc2c3c(cc(C)c2O1)OCN(CCCCO)C3 | 85.4 | 22.4 | -94.8 | 98.1 | – | 15.5 | 103 | 26.4 | 16.4 | 61.4 | 17 | 54.9 | 18.8 | 11.4 | 79.2 | 16.3 | -45.8 | 48.5 | -89.5 | 17.7 | IC50 (MDA-MB-231): > 5 µM
3 | CC(C)=CCC/C(C)=C/CC/C(C)=C/CC[C@]1(C)CCc2c3c(c(C)c(C)c2O1)OCN(CCCCCCCCO)C3 | – | 3.14 | 57.9 | 119 | 71.7 | 2.5 | 117 | 52.9 | 2.63 | 26.8 | 3.2 | 27.9 | 3.44 | 2.96 | 71.2 | 2.62 | -24 | 30.9 | 15.7 | 3.32 | IC50 (MDA-MB-231): > 20 µM
4 | COc1ccc(CCN2COc3cc(C)c4c(c3C2)CC[C@@](C)(CC/C=C(\C)CC/C=C(\C)CCC=C(C)C)O4)cc1OC | 85.5 | 2.03 | 40.1 | 71.8 | 86.4 | 1.9 | 83.2 | 92.8 | 1.9 | 62.1 | 1.66 | 51.2 | 1.9 | 5.58 | -32.6 | 1.75 | -19.5 | -45.8 | -82.6 | 1.93 | –
